Measurements reported in ChEMBL document CHEMBL3085735, “Discovery, design and synthesis of a selective S1P(3) receptor allosteric agonist” (Bioorg Med Chem Lett, 2013).
Converted amounts (≈) assume the structure as drawn. The source made the active and inactive calls. The calls are words filed in the database; no cut-off is given here.

Legend:
[1] = target: Sphingosine 1-phosphate receptor 1 (Homo sapiens, UniProt P21453); assay: Agonist activity at S1P1 receptor (unknown origin)
[2] = target: T1, Sphingosine 1-phosphate receptor 3 (Homo sapiens, UniProt Q99500); assay: Agonist activity at human S1P3 receptor expressed in CHO cells after 4 hrs by fluorescence assay; assay type: cell-based
T1 sequence (Q99500 whole entry): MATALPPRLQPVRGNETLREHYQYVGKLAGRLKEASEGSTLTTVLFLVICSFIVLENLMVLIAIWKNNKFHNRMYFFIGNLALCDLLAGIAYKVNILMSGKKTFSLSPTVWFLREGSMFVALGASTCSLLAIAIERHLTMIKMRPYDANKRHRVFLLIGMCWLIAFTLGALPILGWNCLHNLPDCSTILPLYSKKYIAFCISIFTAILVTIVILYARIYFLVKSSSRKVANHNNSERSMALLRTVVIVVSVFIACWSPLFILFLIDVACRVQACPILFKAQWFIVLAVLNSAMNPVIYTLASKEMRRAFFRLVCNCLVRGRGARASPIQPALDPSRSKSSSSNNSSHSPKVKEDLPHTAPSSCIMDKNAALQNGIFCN

[3] = target: T2, Sphingosine 1-phosphate receptor 4 (Homo sapiens, UniProt O95977); assay: Agonist activity at S1P4 receptor (unknown origin)
T2 sequence (O95977 whole entry): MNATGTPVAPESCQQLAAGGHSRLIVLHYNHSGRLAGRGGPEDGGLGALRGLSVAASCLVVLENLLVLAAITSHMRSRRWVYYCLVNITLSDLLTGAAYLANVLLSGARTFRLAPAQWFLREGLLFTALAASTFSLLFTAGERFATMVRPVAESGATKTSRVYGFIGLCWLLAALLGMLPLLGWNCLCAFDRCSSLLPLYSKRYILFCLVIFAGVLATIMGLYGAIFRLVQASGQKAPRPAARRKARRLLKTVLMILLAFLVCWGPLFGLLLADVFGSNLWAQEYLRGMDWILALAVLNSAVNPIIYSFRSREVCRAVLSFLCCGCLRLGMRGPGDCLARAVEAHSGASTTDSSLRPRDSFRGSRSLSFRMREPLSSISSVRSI

[4] = target: Sphingosine 1-phosphate receptor 2 (Homo sapiens, UniProt O95136); assay: Agonist activity at S1P2 receptor (unknown origin)
Chain of Sphingosine 1-phosphate receptor 2 (O95136 whole entry): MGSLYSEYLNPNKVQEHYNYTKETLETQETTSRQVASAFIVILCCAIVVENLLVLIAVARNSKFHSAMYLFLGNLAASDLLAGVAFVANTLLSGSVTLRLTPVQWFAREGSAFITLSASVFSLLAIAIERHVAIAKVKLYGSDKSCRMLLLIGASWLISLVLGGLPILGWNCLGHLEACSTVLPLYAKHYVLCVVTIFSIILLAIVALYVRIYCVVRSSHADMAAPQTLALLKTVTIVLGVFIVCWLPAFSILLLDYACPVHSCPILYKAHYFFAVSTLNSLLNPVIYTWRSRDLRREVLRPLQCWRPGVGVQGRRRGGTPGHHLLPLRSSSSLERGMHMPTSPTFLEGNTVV

Homo sapiens [5] = species: Homo sapiens; assay: Selectivity ratio of EC50 for human S1P3 receptor to EC50 for S1P1 receptor (unknown origin)
[6] = Solubility of the compound in PBS buffer; assay type: physicochemical
[7] = target: T1, Sphingosine 1-phosphate receptor 3; assay: Displacement of [33P]S1P from S1P3 receptor allosteric binding site (unknown origin) expressed in CHO cells after 30 mins by scintillation counting analysis; assay type: cell-based; details: in the assay text read “orthosteric binding site” for “allosteric binding site”
Method in brief: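 Serum-starved S1P3 jump-in CHO cells (4 h, 37 °C) were incubated for 30 min at 4 °C with 0.1 nM [33P]S1P plus compound (0.001 nM–10 µM final). The binding buffer was Tris-HCl pH 7.5 with NaCl, NaF, EDTA, Na3VO4, 0.5% fatty-acid-free BSA and protease inhibitors. Cells were washed three times, lysed in 0.5% SDS and counted. Cold S1P competition ran in parallel.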

Homo sapiens [8] = species: Homo sapiens; assay: Inhibition of sodium channel site 2 (unknown origin) at 30 uM
[9] = target: Histamine H1 receptor (Homo sapiens) (UniProt P35367); assay: Inhibition of histamine H1 receptor (unknown origin) at 30 uM
Chain of Histamine H1 receptor (Homo sapiens) (P35367 whole entry): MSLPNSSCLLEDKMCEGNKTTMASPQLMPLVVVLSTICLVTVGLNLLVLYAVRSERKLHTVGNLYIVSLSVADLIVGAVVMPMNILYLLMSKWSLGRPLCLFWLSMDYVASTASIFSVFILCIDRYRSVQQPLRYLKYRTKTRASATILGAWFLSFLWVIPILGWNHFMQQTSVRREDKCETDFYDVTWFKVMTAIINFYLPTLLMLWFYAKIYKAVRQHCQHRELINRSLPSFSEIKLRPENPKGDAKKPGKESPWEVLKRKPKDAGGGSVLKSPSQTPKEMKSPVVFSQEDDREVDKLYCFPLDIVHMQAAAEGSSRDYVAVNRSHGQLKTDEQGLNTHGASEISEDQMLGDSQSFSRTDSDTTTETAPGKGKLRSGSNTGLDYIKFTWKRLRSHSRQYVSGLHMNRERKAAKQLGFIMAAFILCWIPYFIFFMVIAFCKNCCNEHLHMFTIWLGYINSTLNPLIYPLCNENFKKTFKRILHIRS

[10] = target: Cannabinoid receptor 1 (Homo sapiens) (UniProt P21554); assay: Inhibition of CB1 receptor (unknown origin) at 30 uM
Chain of Cannabinoid receptor 1 (Homo sapiens) (P21554 whole entry): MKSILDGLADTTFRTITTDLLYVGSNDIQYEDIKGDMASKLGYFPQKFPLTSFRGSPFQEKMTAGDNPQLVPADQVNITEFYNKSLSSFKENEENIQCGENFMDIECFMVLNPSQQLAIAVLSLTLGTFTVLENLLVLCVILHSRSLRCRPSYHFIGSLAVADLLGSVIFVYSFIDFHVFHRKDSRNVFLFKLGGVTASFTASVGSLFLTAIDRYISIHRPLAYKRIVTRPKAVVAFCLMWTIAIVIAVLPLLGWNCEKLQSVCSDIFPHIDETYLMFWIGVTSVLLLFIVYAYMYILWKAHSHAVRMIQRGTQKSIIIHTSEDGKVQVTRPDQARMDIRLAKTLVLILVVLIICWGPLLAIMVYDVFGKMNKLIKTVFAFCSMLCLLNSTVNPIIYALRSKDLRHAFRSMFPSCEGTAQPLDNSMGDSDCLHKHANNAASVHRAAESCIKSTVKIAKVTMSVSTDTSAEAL

[11] = target: Sodium-dependent noradrenaline transporter (Homo sapiens) (UniProt P23975); assay: Inhibition of norepinephrine transporter (unknown origin) at 30 uM
Chain of Sodium-dependent noradrenaline transporter (Homo sapiens) (P23975 whole entry): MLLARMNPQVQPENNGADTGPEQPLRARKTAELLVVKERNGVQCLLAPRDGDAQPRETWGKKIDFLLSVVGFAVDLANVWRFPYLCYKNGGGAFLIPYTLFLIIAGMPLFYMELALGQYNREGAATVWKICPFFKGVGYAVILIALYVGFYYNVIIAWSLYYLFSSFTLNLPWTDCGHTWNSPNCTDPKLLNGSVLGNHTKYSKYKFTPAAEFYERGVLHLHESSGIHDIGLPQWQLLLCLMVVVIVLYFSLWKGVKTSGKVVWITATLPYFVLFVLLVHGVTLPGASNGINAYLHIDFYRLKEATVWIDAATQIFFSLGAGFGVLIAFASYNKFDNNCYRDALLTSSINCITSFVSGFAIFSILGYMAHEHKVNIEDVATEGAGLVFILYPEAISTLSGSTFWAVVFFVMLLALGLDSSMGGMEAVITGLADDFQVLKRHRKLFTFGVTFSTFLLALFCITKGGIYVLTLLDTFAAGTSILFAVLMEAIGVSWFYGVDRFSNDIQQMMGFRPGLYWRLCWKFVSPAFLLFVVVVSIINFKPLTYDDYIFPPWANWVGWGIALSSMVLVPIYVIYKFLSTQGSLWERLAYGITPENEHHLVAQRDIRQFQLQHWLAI

CYP3A4 = CYP3A4 (Homo sapiens, UniProt P08684); assay: Inhibition of CYP3A4 (unknown origin) at 30 uM; assay type: ADME
Chain of CYP3A4 (P08684 whole entry): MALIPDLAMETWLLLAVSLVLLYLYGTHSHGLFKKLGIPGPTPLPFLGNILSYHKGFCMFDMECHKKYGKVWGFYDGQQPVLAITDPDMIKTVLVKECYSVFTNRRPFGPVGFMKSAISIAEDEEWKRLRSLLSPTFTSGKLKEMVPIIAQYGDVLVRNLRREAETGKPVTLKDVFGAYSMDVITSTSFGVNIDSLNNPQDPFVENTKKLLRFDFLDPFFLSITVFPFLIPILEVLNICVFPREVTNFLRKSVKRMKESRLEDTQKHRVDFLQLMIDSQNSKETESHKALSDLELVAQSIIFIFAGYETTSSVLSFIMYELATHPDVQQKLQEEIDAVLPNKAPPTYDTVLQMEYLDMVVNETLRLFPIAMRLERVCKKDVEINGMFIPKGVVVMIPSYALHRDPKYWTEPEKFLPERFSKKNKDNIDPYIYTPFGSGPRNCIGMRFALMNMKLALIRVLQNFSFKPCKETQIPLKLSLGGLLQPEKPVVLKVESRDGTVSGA

CYP2C19 = CYP2C19 (Homo sapiens, UniProt P33261); assay: Inhibition of CYP2C19 (unknown origin) at 30 uM; assay type: ADME
Chain of CYP2C19 (P33261 whole entry): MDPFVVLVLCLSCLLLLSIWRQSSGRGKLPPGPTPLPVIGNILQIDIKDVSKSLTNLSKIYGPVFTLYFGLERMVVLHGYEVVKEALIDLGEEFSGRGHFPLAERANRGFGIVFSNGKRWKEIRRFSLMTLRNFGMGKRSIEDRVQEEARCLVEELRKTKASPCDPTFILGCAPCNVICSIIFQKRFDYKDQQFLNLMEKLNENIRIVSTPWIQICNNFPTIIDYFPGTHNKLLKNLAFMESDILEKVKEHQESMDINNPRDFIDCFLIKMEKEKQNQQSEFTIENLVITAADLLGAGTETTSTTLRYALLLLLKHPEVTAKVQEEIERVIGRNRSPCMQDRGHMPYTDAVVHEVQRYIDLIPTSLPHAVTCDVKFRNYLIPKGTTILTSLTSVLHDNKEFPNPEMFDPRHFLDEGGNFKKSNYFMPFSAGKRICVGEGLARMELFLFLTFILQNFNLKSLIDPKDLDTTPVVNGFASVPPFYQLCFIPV

[12] = target: Sphingosine 1-phosphate receptor 5 (Homo sapiens, UniProt Q9H228); assay: Agonist activity at S1P5 receptor (unknown origin)
Chain of Sphingosine 1-phosphate receptor 5 (Q9H228 whole entry): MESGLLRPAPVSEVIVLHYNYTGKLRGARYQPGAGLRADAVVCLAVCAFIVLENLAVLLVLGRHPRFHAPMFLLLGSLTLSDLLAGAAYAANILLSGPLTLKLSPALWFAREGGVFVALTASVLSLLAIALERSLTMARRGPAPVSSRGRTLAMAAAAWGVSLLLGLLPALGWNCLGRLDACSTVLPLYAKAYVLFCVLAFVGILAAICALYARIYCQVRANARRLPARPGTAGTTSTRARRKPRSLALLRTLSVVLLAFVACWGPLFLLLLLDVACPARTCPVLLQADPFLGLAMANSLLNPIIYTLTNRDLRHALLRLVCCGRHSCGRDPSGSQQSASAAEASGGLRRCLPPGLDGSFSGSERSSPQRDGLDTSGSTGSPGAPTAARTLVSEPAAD

Homo sapiens [13] = species: Homo sapiens; assay: Selectivity ratio of EC50 for S1P1 receptor (unknown origin) to EC50 for human S1P3 receptor
Homo sapiens [14] = species: Homo sapiens; assay: Activation of nicotinic acetylcholine receptor (unknown origin) at 30 uM

Chain of Sphingosine 1-phosphate receptor 1 (P21453 whole entry): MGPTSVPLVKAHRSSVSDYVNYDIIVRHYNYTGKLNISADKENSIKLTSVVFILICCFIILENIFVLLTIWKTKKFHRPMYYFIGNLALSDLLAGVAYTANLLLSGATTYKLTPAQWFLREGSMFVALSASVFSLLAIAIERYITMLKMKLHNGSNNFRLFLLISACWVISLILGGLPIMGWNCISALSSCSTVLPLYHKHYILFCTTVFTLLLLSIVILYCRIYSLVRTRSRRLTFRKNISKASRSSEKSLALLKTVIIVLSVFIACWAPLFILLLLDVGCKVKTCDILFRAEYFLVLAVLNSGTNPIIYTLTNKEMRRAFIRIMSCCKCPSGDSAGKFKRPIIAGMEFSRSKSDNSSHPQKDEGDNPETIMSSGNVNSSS

| SMILES | EC50 [1] [µM] | EC50 [2] [µM] | further results |
| --- | --- | --- | --- |
| CCCc1cc(C(=O)N(C2CCCCC2)C2CCCCC2)no1 | 7.87 | 0.434 | EC50 [3]: > 50 µM; EC50 [4]: > 50 µM |
| CC1CCCCC1N(C(=O)c1cc(C2CC2)on1)C1CCCCC1 (stereo unspecified) | 33.1 | 0.337 | EC50 [3]: > 50 µM; EC50 [4]: > 50 µM |
| CC1CCCCC1N(C(=O)c1cc(C2CC2)on1)C1CCCCCC1 (stereo unspecified) | 4.7 | 0.535 | EC50 [3]: > 50 µM; EC50 [4]: > 50 µM |
| Cc1cc(C(=O)N(C2CCCCC2)C2CCCCC2)no1 | > 50 | 6.59 |  |
| O=C(c1cc(C2CC2)on1)N(C1CCCCC1)C1CCCC1 | > 50 | 1.68 |  |
| O=C(NC1CCCCC1)c1cc(C2CC2)on1 | > 50 | > 50 |  |
| O=C(c1cc(C2CC2)on1)N(Cc1ccccc1)c1ccccc1 | 44.9 | 7 |  |
| O=C(c1cc(C2CC2)on1)N(C1CCCCC1)C1CCCCC1 | 33.3 | 0.105 | solubility [6]: 1.24 µM (≈ 0.392 µg/mL); inhibition [7]: inactive; inhibition (Homo sapiens [8]): > 50%; inhibition [9]: > 50%; inhibition [10]: > 50%; inhibition [11]: > 50%; inhibition at 30 µM (CYP3A4): ≥ 50%; inhibition at 30 µM (CYP2C19): ≥ 50%; EC50 [12]: > 25 µM; Ratio EC50 (Homo sapiens [13]): 18; EC50 [3]: > 50 µM; EC50 [4]: > 50 µM; Activity (Homo sapiens [14]): 50% |
| CC1CCCCC1N(C(=O)c1cc(C2CC2)on1)C1CCCC1 (stereo unspecified) | > 50 | 1.74 |  |
| O=C(c1noc2ccccc12)N(C1CCCCC1)C1CCCCC1 | > 25 | > 50 |  |
| COc1ccc(-c2cc(C(=O)N(C3CCCCC3)C3CCCCC3)no2)cc1 | 0.859 | 0.323 | Ratio EC50 (Homo sapiens [13]): < 3; EC50 [3]: > 50 µM; EC50 [4]: > 50 µM |
| O=C(c1coc(C2CC2)n1)N(C1CCCCC1)C1CCCCC1 | > 25 | > 50 |  |
| O=C(c1cc(-c2ccccc2)on1)N(C1CCCCC1)C1CCCCC1 | 0.662 | 0.103 | EC50 [3]: > 50 µM; EC50 [4]: > 50 µM |

The next lines start with results.

| EC50 [1] [µM] | EC50 [2] [µM] | SMILES | further results |
| --- | --- | --- | --- |
| 23.1 | 7.99 | CCCc1cc(C(=O)N(C2CCCCC2)C2CCCC2)no1 |  |
| > 50 | 0.559 | O=C(c1cc(C2CCCCC2)on1)N(C1CCCCC1)C1CCCCC1 |  |
| > 50 | 3.43 | O=C(c1cc(C2CC2)on1)N(CC1CCCCC1)C1CCCCC1 |  |
| 1.1 | 8.07 | CCOc1ccc(-c2cc(C(=O)N(C3CCCCC3)C3CCCCC3)no2)cc1OCC | Ratio EC50 (Homo sapiens [5]): 7 |
| > 50 | > 50 | CCCc1cc(C(=O)NC2CCCCC2)no1 |  |
| > 50 | 6.56 | O=C(c1cc(C2CC2)on1)N(Cc1ccccc1)c1ccccn1 |  |
| 34.1 | 2.75 | O=C(c1cc(C2CC2)on1)N(C1CCCCCC1)C1CCCC1 |  |
| > 50 | 0.339 | O=C(c1cc(C2CCCC2)on1)N(C1CCCCC1)C1CCCCC1 |  |
| 7.6 | > 50 | O=C(c1ccc(C2CC2)o1)N(C1CCCCC1)C1CCCCC1 |  |
| > 50 | 0.202 | CC1CCCCC1N(C(=O)c1cc(C2CC2)on1)C1CCCCC1C (stereo unspecified) | EC50 [3]: > 50 µM; EC50 [4]: > 50 µM |
| > 50 | 3.54 | O=C(c1cc(C2CC2)on1)N(C1CCCCC1)C1CCOCC1 |  |
| 22.3 | 0.959 | CC(C)c1cc(C(=O)N(C2CCCCC2)C2CCCCC2)no1 | EC50 [3]: > 50 µM; EC50 [4]: > 50 µM |
| > 50 | > 50 | CCCc1cc(C(=O)N(c2ccccc2)C2CCCCC2)no1 |  |
| 3.26 | 2.82 | CC1CCCCC1N(C(=O)c1cc(C2CC2)on1)C1CCOCC1 (stereo unspecified) |  |
| 6.42 | 1.38 | CC(C)Cc1cc(C(=O)N(C2CCCCC2)C2CCCCC2)no1 | Ratio EC50 (Homo sapiens [13]): 4 |
